# Experimental data gathered from unrelated publications.
# Target: Serine/threonine-protein kinase DCLK2 (DCLK2, Homo sapiens, UniProt Q8N568)
# Residues used in one study (Q8N568 1-766): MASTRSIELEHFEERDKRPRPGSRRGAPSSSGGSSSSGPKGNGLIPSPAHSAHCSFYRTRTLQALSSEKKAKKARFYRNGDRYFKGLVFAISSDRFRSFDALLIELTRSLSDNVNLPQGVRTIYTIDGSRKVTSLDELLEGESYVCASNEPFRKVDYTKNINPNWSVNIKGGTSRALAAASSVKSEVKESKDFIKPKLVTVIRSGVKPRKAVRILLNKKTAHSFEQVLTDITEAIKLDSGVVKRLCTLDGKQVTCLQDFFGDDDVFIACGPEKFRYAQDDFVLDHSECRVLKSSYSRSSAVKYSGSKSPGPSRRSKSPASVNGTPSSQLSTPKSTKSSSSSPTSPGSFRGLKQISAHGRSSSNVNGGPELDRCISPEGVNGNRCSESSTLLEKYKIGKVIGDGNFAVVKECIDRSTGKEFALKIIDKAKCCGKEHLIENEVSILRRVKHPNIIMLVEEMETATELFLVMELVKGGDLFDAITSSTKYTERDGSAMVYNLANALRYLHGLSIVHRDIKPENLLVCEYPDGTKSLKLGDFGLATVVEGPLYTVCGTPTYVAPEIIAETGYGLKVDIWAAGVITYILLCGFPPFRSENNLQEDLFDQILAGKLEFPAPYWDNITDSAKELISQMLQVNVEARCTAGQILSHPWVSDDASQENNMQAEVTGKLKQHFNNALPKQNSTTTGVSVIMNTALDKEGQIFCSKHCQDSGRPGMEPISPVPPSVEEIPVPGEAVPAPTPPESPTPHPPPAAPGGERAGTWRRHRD
Compound,test,setting,remaining binding [%]
NS(=O)(=O)c1cc(NC(=O)C2(c3ccccc3Cl)CC2)ccc1Oc1cccc(Cl)c1,"cell-free assay, competition with immobilised ligand",1 µM,74
Cc1cnn2ncc(-c3ccnc(N(C)C)n3)c2c1,binding,1 µM,100
COc1cnc(Nc2cccc(S(N)(=O)=O)c2)nc1N1CCN(c2ccccc2)C(=O)C1,"binding, competition with immobilised ligand",1 µM,100
c1cncc(-c2cccc(Nc3nccc(NC4CCCCC4)n3)c2)c1,"binding, competition with immobilised ligand",10 µM,100
COc1cnc(Nc2cccc(S(N)(=O)=O)c2)nc1N1CCN(c2ccccc2)CC1,"binding, competition with immobilised ligand",1 µM,92
CO[C@@H](C)c1c(Nc2ccc([C@@H](N(C)C(=O)C3CCS(=O)(=O)CC3)C(F)(F)F)cc2)cnc2cc(Cl)nn12,"cell-free assay, competition with immobilised ligand",1 µM,95
O=C(NCCCN1CCOCC1)c1ccc(Nc2nccc(-c3cc4ccccc4s3)n2)cc1,"binding, competition with immobilised ligand",1 µM,98
COc1ccnn2ncc(-c3ccnc(N(C)C)n3)c12,binding,1 µM,100
O=C(NCC1CCOCC1)c1n[nH]cc1NC(=O)c1c(F)cccc1F,"binding, competition with immobilised ligand",1 µM,100
C[C@@H](c1ccc(-n2cnc3c(N)ncnc32)cc1)N1CCc2nn(C)c(Cc3ccccc3)c2C1=O,"binding, competition with immobilised ligand",0.1 µM,100
CN(C)c1ncc(F)c(-c2cnn3ncccc23)n1,binding,1 µM,96
CCOCCn1cc(C(=O)Nc2ccc(-n3nc(-c4cccnc4)cc3C(F)(F)F)cn2)ccc1=O,"cell-free assay, competition with immobilised ligand",1 µM,89
O=C(c1ccc(Nc2ncc(Cl)c(-c3cc4ccccc4s3)n2)cc1)N1CCC(N2CCCC2)CC1,"binding, competition with immobilised ligand",1 µM,90
NS(=O)(=O)c1cc(NC(=O)Cc2ccccc2)ccc1Oc1cccc(Cl)c1,"cell-free assay, competition with immobilised ligand",1 µM,99
COc1ncc2cc3ccccc3nc2c1C#N,"cell-free assay, competition with immobilised ligand",5 µM,94
CNCc1ccccc1-c1csc([C@H](C)Nc2nc(C)nc3cc(OC)c(OC)cc23)c1,"cell-free assay, competition with immobilised ligand",1 µM,100
O=C(c1ccc(Nc2nccc(-c3cc4ccccc4s3)n2)cc1)N1CCC(N2CCCC2)CC1,"binding, competition with immobilised ligand",1 µM,97
CCOC(=O)c1cc2cc(-c3cc(C(=O)NCc4ccc(C(=O)O)cc4)nn3C)ccc2[nH]1,"cell-free assay, competition with immobilised ligand",0.1 µM,100
CC1CCCN1c1nccc(-c2cnn3ncccc23)n1 (stereo not shown),binding,1 µM,100
